According to ChEMBL document CHEMBL1124780, “Phenyl selenones: alkyl transfer by selenium-carbon bond cleavage” (J Med Chem, 1990):

Columns and labels:
[1] = Half-life after NBP alkylation; assay type: ADME
How it was run: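 NBP alkylation at 37 °C in aqueous acetone (52.2:47.8, v/v) with 40.6 mM NBP (pseudo-first-order excess), 17.4 mM Tris-HCl pH 7.4, and 0.087 or 0.174 mM alkylating agent. First-order rate constants were taken from plots of log(percent remaining alkylating species) vs time. Adduct was read at 560 nm after triethylamine alkalization.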

[2] = tested on: CCRF-CEM; assay: In vitro growth inhibition against CCRF-CEM human lymphoblast cells; assay type: functional, cell-based
How it was run: (§1)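 Cells were exposed to drug in vitro for 48 h (L1210 murine leukemia; CCRF-CEM human lymphoblast). The value is the drug concentration giving 50% growth inhibition.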

[3] = tested on: L1210; assay: In vitro growth inhibition against L1210 murine leukemia cells; assay type: functional, cell-based; conditions: Mus musculus; how it was run: as §1
[4] = Pseudo first order rate constant of NBP alkylation was determined at 37 degree Centigrade; assay type: ADME
How it was run: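 Alkylating agent (0.087 or 0.174 mM) reacted at 37 °C with 4-(4-nitrobenzyl)pyridine (40.6 mM, pseudo-first-order excess). Medium was aqueous acetone (52.2:47.8 v/v) with 17.4 mM Tris-HCl, pH 7.4. k' was taken from plots of log(% remaining alkylating species) vs time.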

[5] = tested on: CCRF-CEM; assay: In vitro cytotoxicity was determined against CCRF-CEM human leukemia cell line using NCI screen; assay type: functional, cell-based
[6] = tested on: A498; assay: In vitro cytotoxicity was determined against A 498 human renal tumor cell line using NCI screen; assay type: functional, cell-based
[7] = tested on: HOP-62; assay: In vitro cytotoxicity was determined against HOP-62 human non-small cell lung carcinoma cell line using NCI screen; assay type: functional, cell-based
[8] = tested on: MOLT-4; assay: In vitro cytotoxicity was determined against MOLT-4 human leukemia cell line using NCI screen; assay type: functional, cell-based
[9] = tested on: RPMI-8226; assay: In vitro cytotoxicity was determined against RPMI 8226 human leukemia cell line using NCI screen; assay type: functional, cell-based
[10] = tested on: SNB-78; assay: In vitro cytotoxicity was determined against SNB78 human CNS tumor cell line using NCI screen; assay type: functional, cell-based
[11] = tested on: COLO 320; assay: In vitro cytotoxicity was determined against COLO 320 DM human colon tumor cell line using NCI screen; assay type: functional, cell-based
[12] = tested on: A2780; assay: In vitro cytotoxicity was determined against A2780 human ovarian cell line using NCI screen; assay type: functional, cell-based
[13] = tested on: SK-MEL-28; assay: In vitro cytotoxicity was determined against SK-MEL-28 human melanoma cell line using NCI screen; assay type: functional, cell-based
[14] = tested on: UACC-62; assay: In vitro cytotoxicity was determined against UACC-62 human melanoma cell line using NCI screen; assay type: functional, cell-based
[15] = tested on: COLO 205; assay: In vitro cytotoxicity was determined against COLO-205 human colon tumor cell line using NCI screen; assay type: functional, cell-based
[16] = tested on: SF-268; assay: In vitro cytotoxicity was determined against SF-268 human CNS tumor cell line using NCI screen; assay type: functional, cell-based
[17] = tested on: SF-295; assay: In vitro cytotoxicity was determined against SF-295, U251, SNB19 human CNS tumor cell line using NCI screen; assay type: functional, cell-based
[18] = tested on: SK-MEL-2; assay: In vitro cytotoxicity was determined against SK-MEL-2 human melanoma cell line using NCI screen; assay type: functional, cell-based
[19] = tested on: Malme-3M; assay: In vitro cytotoxicity was determined against MALME-3M human melanoma cell line using NCI screen; assay type: functional, cell-based
[20] = tested on: Hs-578T; assay: In vitro cytotoxicity was determined against Hs 578.T human breast tumor cell line using BACTEC screen; assay type: functional, cell-based
[21] = tested on: CCRF-SB; assay: In vitro cytotoxicity was determined against CCRF-SB human leukemia cell line using NCI screen; assay type: functional, cell-based
[22] = tested on: NCI-H460; assay: In vitro cytotoxicity was determined against H460 human non-small cell lung carcinoma cell line using NCI screen; assay type: functional, cell-based
[23] = tested on: UACC-257; assay: In vitro cytotoxicity was determined against UACC-257 human melanoma cell line using NCI screen; assay type: functional, cell-based
[24] = tested on: HOP-19; assay: In vitro cytotoxicity was determined against HOP-19 human non-small cell lung carcinoma cell line using NCI screen; assay type: functional, cell-based
[25] = tested on: TE-671; assay: In vitro cytotoxicity was determined against TE671 human CNS tumor cell line using NCI screen; assay type: functional, cell-based
[26] = tested on: OVCAR-5; assay: In vitro cytotoxicity was determined against OVCAR5 human ovarian cell line using NCI screen; assay type: functional, cell-based
[27] = tested on: MCF7; assay: In vitro cytotoxicity was determined against MCF-7M human breast tumor cell line using BACTEC screen; assay type: functional, cell-based
[28] = tested on: SK-MEL-5; assay: In vitro cytotoxicity was determined against SK-MEL-5 human melanoma cell line using NCI screen; assay type: functional, cell-based
[29] = tested on: OM-1; assay: In vitro cytotoxicity was determined against OM-1 human colon tumor cell line using BACTEC screen; assay type: functional, cell-based
[30] = tested on: SK-OV-3; assay: In vitro cytotoxicity was determined against SKOV-3 human ovarian cell line using NCI screen; assay type: functional, cell-based
[31] = species: Homo sapiens; assay: In vitro cytotoxicity was determined against SKLU human non-small cell lung carcinoma cell line using BACTEC screen; assay type: functional
[32] = tested on: HT-29; assay: In vitro cytotoxicity was determined against HT-29 human colon tumor cell line using BACTEC screen; assay type: functional, cell-based
[33] = species: Homo sapiens; assay: In vitro cytotoxicity was determined against CALU 3 human non-small cell lung carcinoma cell line using BACTEC screen; assay type: functional
[34] = tested on: LOX IMVI; assay: In vitro cytotoxicity was determined against LOX human melanoma cell line using NCI screen; assay type: functional, cell-based
[35] = tested on: IGROV-1; assay: In vitro cytotoxicity was determined against IGROVI human ovarian cell line using NCI screen; assay type: functional, cell-based
[36] = tested on: NCI-H23; assay: In vitro cytotoxicity was determined against H23 human non-small cell lung carcinoma cell line using NCI screen; assay type: functional, cell-based
[37] = tested on: COLO 320; assay: In vitro cytotoxicity was determined against COLO 320 human colon tumor cell line using BACTEC screen; assay type: functional, cell-based
[38] = tested on: HCT-15; assay: In vitro cytotoxicity was determined against HCT-15 human colon tumor cell line using NCI screen; assay type: functional, cell-based
[39] = tested on: HOP-18; assay: In vitro cytotoxicity was determined against HOP-18 human non-small cell lung carcinoma cell line using NCI screen; assay type: functional, cell-based
[40] = tested on: KM-20L2; assay: In vitro cytotoxicity was determined against KM20L2 human colon tumor cell line using NCI screen; assay type: functional, cell-based
[41] = tested on: SK-MES-1; assay: In vitro cytotoxicity was determined against SKMES human non-small cell lung carcinoma cell line using BACTEC screen; assay type: functional, cell-based
[42] = tested on: K562; assay: In vitro cytotoxicity was determined against K-562 human leukemia cell line using NCI screen; assay type: functional, cell-based
[43] = tested on: SNB-19; assay: In vitro cytotoxicity was determined against SNB19 human CNS tumor cell line using NCI screen; assay type: functional, cell-based
[44] = tested on: HCT-116; assay: In vitro cytotoxicity was determined against COLO 320 DM,HCT-15, COLO-205, HCT116 HCC 2998, KM20L2, KM12 human colon tumor cell line using NCI screen; assay type: functional, cell-based
[45] = tested on: SN12C; assay: (§2) In vitro cytotoxicity was determined against SN12 KI human renal tumor cell line using NCI screen; assay type: functional, cell-based
[46] = tested on: SN12C; assay: as §2; assay type: functional, cell-based; remark: listed apart in the source
[47] = tested on: U-251; assay: In vitro cytotoxicity was determined against U251 human CNS tumor cell line using NCI screen; assay type: functional, cell-based
[48] = tested on: SF-539; assay: In vitro cytotoxicity was determined against SF-539 human CNS tumor cell line using NCI screen; assay type: functional, cell-based
[49] = tested on: M19-MEL; assay: In vitro cytotoxicity was determined against M19-MEL human melanoma cell line using NCI screen; assay type: functional, cell-based
[50] = tested on: UO-31; assay: In vitro cytotoxicity was determined against UO-31 human renal tumor cell line using NCI screen; assay type: functional, cell-based
[51] = tested on: KM12; assay: In vitro cytotoxicity was determined against KM12 human colon tumor cell line using NCI screen; assay type: functional, cell-based
[52] = tested on: HCC 2998; assay: In vitro cytotoxicity was determined against HCC 2998 human colon tumor cell line using NCI screen; assay type: functional, cell-based

In the case of O=S(=O)(CCCl)c1ccccc1, the half-life [1] is reported as greater than 96 h, the IC50 [2] is reported as 2.25 µM and the IC50 [3] is reported as 2.3 µM. For the same compound, the k' [4] was less than 0.00012 min⁻¹.

ClCC[Se]CCCl gave a half-life [1] of 0.004 h.

CC[Se](=O)(=O)c1ccccc1 gave a half-life [1] of 4.67 h, an IC50 [2] of 10 µM and an IC50 [3] of 5 µM. The k' [4] was 0.00248 min⁻¹.

With CS(=O)(=O)CS(=O)(=O)OCCCl the half-life [1] was 9.4 h, the IC50 [3] was 3 µM and the k' [4] was 0.00123 min⁻¹.

In the case of COc1ccc([Se](=O)(=O)CCCl)cc1, the half-life [1] is reported as 9.25 h, the IC50 [2] is reported as 0.14 µM and the IC50 [3] is reported as 0.36 µM. The k' [4] was 0.00125 min⁻¹.

O=[Se](=O)(CCCl)c1ccccc1 gave an IC50 [5] of 0.45 µM, an IC50 [6] of 4.6 µM and an IC50 [7] of 4.3 µM. For the same compound, the IC50 [8] was 0.45 µM, the IC50 [9] was 0.45 µM and the IC50 [10] was 6 µM. It also gave an IC50 [11] of 2.3 µM, an IC50 [12] of 7.8 µM and an IC50 [13] of 3.7 µM. It also gave an IC50 [14] of 3.7 µM, an IC50 [15] of 2.3 µM and an IC50 [16] of 6 µM. For the same compound, the IC50 [17] was 6 µM, the half-life [1] was 8.37 h and the IC50 [18] was 3.7 µM. The IC50 [19] was 3.7 µM, the IC50 [20] was 0.9 µM and the IC50 [21] was 0.45 µM. It also gave an IC50 [22] of 4.3 µM, an IC50 [23] of 3.7 µM and an IC50 [24] of 4.3 µM. It also gave an IC50 [25] of 6 µM, an IC50 [26] of 7.8 µM and an IC50 [27] greater than 4 µM. The IC50 [28] was 3.7 µM, the IC50 [29] was greater than 4 µM and the IC50 [2] was 0.15 µM. The IC50 [30] was 7.8 µM, the IC50 [31] was 0.06 µM and the IC50 [32] was 1.9 µM. The IC50 [33] was 2.2 µM, the IC50 [34] was 3.7 µM and the IC50 [35] was 7.8 µM. The IC50 [3] was 0.55 µM, the IC50 [36] was 4.3 µM and the IC50 [37] was 1.2 µM. For the same compound, the IC50 [38] was 2.3 µM, the IC50 [39] was 4.3 µM and the IC50 [40] was 2.3 µM. The IC50 [41] was 0.15 µM, the IC50 [42] was 0.45 µM and the IC50 [43] was 6 µM. It also gave an IC50 [44] of 2.3 µM, an IC50 [45] of 4.6 µM and an IC50 [46] of 4.6 µM. For the same compound, the IC50 [47] was 6 µM, the IC50 [48] was 6 µM and the IC50 [49] was 3.7 µM. The IC50 [50] was 4.6 µM, the IC50 [51] was 2.3 µM and the IC50 [52] was 2.3 µM. It also gave a k' [4] of 0.00138 min⁻¹.

In the case of O=[N+]([O-])c1ccc([Se](=O)(=O)CCCl)cc1, the half-life [1] is reported as 1.08 h, the IC50 [2] is reported as 0.4 µM and the IC50 [3] is reported as 0.9 µM. The k' [4] was 0.0104 min⁻¹.

Work on CS(=O)(=O)OCCC[Se](=O)(=O)c1ccccc1 yielded a half-life [1] of 9.55 h, an IC50 [2] of 0.9 µM and an IC50 [3] of 1.2 µM. It also gave a k' [4] of 0.00121 min⁻¹.

In the case of ClCC[Se]c1ccccc1, the half-life [1] is reported as 0.031 h.

With O=[Se](O)c1ccccc1 [BENZENE SELENOIC ACID] the IC50 [3] was 3 µM.

In the case of O=C(O)CCCc1ccc(N(CCCl)CCCl)cc1 [CHLORAMBUCIL], the half-life [1] is reported as 7.75 h and the k' [4] is reported as 0.00149 min⁻¹.
